This note sets out measurements from ChEMBL document CHEMBL3804768, “Structure-Activity Relationship Studies of Mitogen Activated Protein Kinase Interacting Kinase (MNK) 1 and 2 and BCR-ABL1 Inhibitors Targeting Chronic Myeloid Leukemic Cells” (J Med Chem, 2016).

In general, IC50 refers to the midpoint of a concentration-inhibition curve. What is called inhibition is the relative decrease from the control value, in per cent. One may read the GI50 as the concentration at which growth is held to half of that of the control. High values mean less potent growth inhibition, low ones more potent growth inhibition. As usually defined, the bioavailability is dose-corrected exposure relative to a reference, in per cent. A lower bioavailability goes with little systemic uptake.

Converted amounts (≈) assume the structure as drawn. The source made the active and inactive calls. The rule behind the calls is not given here. Some results are limits rather than exact numbers.

The target of one data set is Cytochrome P450 3A4 (Homo sapiens, UniProt P08684). Description: Inhibition of CYP3A4 (unknown origin). It is filed as ADME.
Chain of Cytochrome P450 3A4 (P08684 whole entry): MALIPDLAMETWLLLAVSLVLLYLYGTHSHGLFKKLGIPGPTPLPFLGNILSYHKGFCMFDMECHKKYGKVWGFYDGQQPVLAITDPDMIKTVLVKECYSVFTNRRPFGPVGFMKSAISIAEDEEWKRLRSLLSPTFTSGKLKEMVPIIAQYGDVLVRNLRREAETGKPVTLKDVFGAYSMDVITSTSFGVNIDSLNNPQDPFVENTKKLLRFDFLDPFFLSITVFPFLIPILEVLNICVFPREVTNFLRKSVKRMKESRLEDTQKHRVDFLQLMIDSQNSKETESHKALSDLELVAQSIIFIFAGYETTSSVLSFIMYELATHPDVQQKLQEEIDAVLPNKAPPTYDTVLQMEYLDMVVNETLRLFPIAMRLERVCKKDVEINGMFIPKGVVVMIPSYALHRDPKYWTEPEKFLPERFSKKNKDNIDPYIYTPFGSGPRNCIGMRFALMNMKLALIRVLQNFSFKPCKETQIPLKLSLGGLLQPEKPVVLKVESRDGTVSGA
A short description of data set [1]: Thermodynamic solubility in pH 4 pION buffer at 500 uM incubated for 18 hrs by UV-spectrophotometry. The class given is physicochemical. As to conditions: read-out: Therm_solubility.
The test system of another data set is Mus musculus. The data set can be described thus: In vivo inhibition of MNK1/MNK2 in NOD-SCID mouse tumor xenografted with human K562 cells over expressing eIF4E assessed as inhibition of eIF4E phosphorylation at Ser209 at 50 mg/kg, po qd adminstered through oral gavage measured 4 hrs post dose by AlphaScreen SureFire assay. It is filed as functional, organism-based. Put shortly: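 Tumors were excised after the final day-14 oral dose (50 mg/kg) and flash frozen, then homogenized in SureFire lysis buffer with protease and phosphatase inhibitors. Lysate protein was normalized to 0.5 mg/mL by A280. Phospho-eIF4E Ser209 was read by AlphaScreen SureFire with 2 h acceptor and 2 h donor incubations at room temperature. Inhibition was calculated against the 0 h control signal.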

A short description of data set [2]: Antiproliferative activity against human JURL-MK1 cells after 48 hrs by Cell-Titer-Glo luminescent cell viability assay. The class given is functional. The settings on record: JURL-MK1, 48 h.
Data set [3] in a line: Oral bioavailability in CD1 mouse at 50 mg/kg. It is filed as ADME, organism-based. The settings on record: in vivo.
In data set [4] the target is T1, Receptor-type tyrosine-protein kinase FLT3 (Homo sapiens, UniProt P36888).
T1 sequence (P36888 whole entry): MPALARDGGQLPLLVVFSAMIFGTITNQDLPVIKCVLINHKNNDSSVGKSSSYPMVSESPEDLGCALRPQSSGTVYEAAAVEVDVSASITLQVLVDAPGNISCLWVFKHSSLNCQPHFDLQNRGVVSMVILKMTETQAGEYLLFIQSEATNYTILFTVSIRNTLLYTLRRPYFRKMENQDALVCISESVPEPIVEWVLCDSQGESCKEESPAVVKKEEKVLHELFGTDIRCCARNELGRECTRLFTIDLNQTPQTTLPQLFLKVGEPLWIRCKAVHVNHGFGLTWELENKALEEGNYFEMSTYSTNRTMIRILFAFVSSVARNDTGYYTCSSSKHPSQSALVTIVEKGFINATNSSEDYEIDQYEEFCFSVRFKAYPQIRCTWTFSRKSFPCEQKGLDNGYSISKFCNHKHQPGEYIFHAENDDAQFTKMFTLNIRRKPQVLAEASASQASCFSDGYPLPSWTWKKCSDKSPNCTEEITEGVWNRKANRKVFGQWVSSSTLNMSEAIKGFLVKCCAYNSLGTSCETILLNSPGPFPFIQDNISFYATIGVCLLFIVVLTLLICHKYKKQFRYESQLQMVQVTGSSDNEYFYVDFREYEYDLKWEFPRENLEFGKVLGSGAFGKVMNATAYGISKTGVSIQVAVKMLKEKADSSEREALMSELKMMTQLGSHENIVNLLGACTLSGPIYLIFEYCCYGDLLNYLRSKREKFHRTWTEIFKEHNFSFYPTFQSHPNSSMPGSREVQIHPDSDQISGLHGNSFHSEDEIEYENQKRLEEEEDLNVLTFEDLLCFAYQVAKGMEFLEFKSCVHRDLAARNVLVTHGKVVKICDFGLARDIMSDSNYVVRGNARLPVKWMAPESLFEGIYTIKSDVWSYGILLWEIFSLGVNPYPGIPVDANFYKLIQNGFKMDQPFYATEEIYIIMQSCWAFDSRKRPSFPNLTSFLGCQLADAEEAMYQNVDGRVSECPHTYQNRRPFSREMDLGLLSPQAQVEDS
Description: Inhibition of human recombinant FLT3 expressed in sf21 cells using Poly(Glu:Tyr) as substrate in presence of [gamma32P]ATP.

The subject of a further data set is K562. Description: Antiproliferative activity against human K562 cells over expressing eIF4E after 48 hrs by Cell-Titer-Glo luminescent cell viability assay. The class given is functional. As to conditions: K562, 48 h. The gist of the method:
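Cells seeded at 5000 per well in growth medium, exposed to serial doses from 0.003 μM to 50 μM for 48 h at 37 °C, 5% CO2. Viability was read by CellTiter-Glo luminescence and GI50 taken from the dose-response curve. Dose response was run in triplicate and the curve repeated twice. K562 eIF4E-overexpressing cells were cultured in RPMI with 10% FBS.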

In data set [5] the target is Platelet-derived growth factor receptor beta (Homo sapiens, UniProt P09619). Description: Inhibition of human recombinant PDGFRbeta expressed in sf21 cells using Poly(Glu:Tyr) as substrate in presence of [gamma32P]ATP.
Chain of Platelet-derived growth factor receptor beta (P09619 whole entry): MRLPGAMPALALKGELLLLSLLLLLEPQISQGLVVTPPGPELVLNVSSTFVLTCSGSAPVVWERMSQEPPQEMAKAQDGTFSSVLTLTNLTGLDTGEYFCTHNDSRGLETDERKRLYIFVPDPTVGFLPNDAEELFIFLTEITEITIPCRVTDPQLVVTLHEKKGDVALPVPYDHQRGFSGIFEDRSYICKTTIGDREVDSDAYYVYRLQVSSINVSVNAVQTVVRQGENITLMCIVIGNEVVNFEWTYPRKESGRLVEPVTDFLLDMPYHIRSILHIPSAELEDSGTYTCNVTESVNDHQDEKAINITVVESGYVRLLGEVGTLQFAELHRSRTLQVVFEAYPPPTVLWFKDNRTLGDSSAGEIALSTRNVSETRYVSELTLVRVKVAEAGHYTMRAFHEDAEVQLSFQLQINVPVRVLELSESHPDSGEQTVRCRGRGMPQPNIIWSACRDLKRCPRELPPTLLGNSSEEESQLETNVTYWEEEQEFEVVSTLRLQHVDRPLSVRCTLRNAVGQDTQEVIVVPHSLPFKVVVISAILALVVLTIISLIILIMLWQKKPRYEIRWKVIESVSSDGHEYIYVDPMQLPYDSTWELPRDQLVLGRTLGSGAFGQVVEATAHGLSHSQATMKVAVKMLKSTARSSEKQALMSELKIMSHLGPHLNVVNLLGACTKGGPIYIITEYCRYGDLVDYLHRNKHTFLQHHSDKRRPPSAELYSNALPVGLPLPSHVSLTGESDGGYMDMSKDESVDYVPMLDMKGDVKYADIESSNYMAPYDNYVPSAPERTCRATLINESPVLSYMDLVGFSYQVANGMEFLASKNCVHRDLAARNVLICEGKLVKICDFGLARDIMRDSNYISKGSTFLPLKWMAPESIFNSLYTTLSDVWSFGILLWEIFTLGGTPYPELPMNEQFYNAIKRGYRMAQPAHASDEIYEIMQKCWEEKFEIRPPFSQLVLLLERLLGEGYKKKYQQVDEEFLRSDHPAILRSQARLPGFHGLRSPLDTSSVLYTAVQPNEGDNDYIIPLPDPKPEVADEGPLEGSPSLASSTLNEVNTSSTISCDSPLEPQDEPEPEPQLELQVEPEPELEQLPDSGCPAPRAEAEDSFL
The nature of data set [6]: Plasma protein binding in human. The class given is ADME, cell-free. As to conditions: read-out: PPB (converted).
Data set [7] deals with Receptor-type tyrosine-protein kinase FLT3 (Homo sapiens) (UniProt P36888). The data set can be described thus: Inhibition of human recombinant FLT3 expressed in sf21 cells at 1 uM using Poly(Glu:Tyr) as substrate in presence of [gamma32P]ATP.
Data set [8] has as its target MAP kinase-interacting serine/threonine-protein kinase 1/2 (Homo sapiens, UniProt Q9HBH9+Q9BUB5). Description: Inhibition of MNK1/MNK2 in human HeLa cells assessed as reduction in phosphorylation of eIF4E at Ser209 after 2 hrs by AlphaScreen SureFire assay. The class given is cell-based. Put shortly: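 HeLa cells were grown in DMEM with 10% FBS and penicillin/streptomycin, seeded at 30,000 per well and left 24 h. They were then exposed to serially diluted compound in serum-free DMEM for 2 h at 37 °C and lysed with shaking for 20 min. Phospho-eIF4E Ser209 was read by AlphaScreen SureFire with 2 h acceptor and 2 h donor steps at room temperature. Dose response was run in triplicate.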
In general terms: In Alpha technology, singlet oxygen from a donor bead excites a nearby acceptor bead.

In data set [9] the target is Tyrosine-protein kinase ABL1 (Homo sapiens) (UniProt P00519). The data set can be described thus: Inhibition of ABL1 in human K562 cells over expressing eIF4E assessed as reduction in phosphorylation of Crkl at Tyr207 after 24 hrs by Western blot analysis. The class given is cell-based. The gist of the method: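 K562 eIF4E-overexpressing cells were treated at 100, 500 and 1000 nM for 24 h and lysed in RIPA buffer with SDS and protease/phosphatase inhibitors. Equal protein was resolved on 4-12% Bis-Tris gels and blotted to PVDF, with blocking in 5% BSA/PBST. The blot was probed overnight at 4 °C with a Bcr/Abl activity antibody cocktail for Crkl and phospho-Crkl Tyr207, and detected by ECL chemiluminescence.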
Chain of Tyrosine-protein kinase ABL1 (Homo sapiens) (P00519 whole entry): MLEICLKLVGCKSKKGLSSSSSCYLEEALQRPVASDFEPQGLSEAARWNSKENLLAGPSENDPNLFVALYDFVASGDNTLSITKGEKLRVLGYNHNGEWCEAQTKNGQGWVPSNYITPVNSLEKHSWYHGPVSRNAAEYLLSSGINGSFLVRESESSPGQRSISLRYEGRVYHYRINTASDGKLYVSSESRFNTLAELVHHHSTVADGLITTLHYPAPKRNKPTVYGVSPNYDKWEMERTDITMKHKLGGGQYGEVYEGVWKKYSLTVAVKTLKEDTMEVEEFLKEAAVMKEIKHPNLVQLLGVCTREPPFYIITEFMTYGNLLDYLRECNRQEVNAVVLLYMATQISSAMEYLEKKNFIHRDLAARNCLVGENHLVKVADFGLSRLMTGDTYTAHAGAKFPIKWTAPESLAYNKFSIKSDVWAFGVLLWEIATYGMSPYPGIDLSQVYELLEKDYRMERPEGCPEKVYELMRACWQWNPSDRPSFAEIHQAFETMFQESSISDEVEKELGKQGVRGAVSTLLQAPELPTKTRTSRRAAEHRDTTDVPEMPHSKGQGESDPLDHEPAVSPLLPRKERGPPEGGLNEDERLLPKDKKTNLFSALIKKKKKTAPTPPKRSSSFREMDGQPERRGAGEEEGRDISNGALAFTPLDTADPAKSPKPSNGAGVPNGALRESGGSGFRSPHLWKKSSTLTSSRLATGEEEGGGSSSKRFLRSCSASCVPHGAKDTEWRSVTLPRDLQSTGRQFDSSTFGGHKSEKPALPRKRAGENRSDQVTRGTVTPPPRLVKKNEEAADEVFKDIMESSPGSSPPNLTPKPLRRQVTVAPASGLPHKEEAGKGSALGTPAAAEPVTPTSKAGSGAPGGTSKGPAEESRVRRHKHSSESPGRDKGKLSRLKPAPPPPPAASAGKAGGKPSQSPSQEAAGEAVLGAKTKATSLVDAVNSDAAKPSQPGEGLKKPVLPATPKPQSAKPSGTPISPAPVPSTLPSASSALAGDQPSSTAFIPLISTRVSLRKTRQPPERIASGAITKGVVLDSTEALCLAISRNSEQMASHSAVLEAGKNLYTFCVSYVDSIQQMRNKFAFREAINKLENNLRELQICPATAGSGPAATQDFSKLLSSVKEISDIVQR
In general terms: In western blotting, separated proteins are transferred to a membrane and probed.

Data set [10] deals with Platelet-derived growth factor receptor alpha (Homo sapiens, UniProt P16234). Description: Inhibition of human recombinant PDGFRalpha expressed in sf21 cells at 1 uM using Poly(Glu:Tyr) as substrate in presence of [gamma32P]ATP.
Chain of Platelet-derived growth factor receptor alpha (P16234 whole entry): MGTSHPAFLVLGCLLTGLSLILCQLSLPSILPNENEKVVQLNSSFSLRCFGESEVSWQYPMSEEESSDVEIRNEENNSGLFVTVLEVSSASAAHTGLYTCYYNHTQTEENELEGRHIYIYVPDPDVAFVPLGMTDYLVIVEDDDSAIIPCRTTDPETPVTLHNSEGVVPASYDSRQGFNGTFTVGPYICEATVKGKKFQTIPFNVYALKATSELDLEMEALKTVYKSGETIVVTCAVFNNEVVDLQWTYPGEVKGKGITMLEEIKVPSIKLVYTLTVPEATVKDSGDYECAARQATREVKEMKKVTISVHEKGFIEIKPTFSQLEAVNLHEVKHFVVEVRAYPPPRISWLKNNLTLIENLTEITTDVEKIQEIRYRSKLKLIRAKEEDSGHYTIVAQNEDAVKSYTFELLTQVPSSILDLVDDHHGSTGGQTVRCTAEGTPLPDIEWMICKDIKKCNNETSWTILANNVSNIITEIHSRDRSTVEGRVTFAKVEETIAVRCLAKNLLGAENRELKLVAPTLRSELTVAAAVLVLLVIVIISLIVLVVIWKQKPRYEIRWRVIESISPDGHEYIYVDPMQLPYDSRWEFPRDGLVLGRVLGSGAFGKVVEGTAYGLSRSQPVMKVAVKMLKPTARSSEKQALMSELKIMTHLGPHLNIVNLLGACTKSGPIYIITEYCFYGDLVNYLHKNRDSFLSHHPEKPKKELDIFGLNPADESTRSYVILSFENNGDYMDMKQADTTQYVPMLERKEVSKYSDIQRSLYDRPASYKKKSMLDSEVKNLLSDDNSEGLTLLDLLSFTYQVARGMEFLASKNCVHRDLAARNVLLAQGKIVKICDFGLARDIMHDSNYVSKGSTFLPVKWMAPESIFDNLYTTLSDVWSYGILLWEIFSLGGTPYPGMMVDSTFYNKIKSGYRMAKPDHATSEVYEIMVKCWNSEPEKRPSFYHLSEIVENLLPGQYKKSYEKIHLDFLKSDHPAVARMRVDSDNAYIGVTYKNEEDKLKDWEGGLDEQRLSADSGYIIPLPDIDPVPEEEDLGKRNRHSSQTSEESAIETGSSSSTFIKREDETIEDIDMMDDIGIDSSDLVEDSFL
Data set [11] concerns the target Vascular endothelial growth factor receptor 2 (Homo sapiens, UniProt P35968). The data set can be described thus: Inhibition of human recombinant VEGFR2 expressed in sf21 cells at 1 uM using Poly(Glu:Tyr) as substrate in presence of [gamma32P]ATP.
The target in a further data set is Cytochrome P450 2D6 (Homo sapiens, UniProt P10635). The data set can be described thus: Inhibition of CYP2D6 (unknown origin). The class given is ADME.
Chain of Cytochrome P450 2D6 (P10635 whole entry, the tested form may be a part): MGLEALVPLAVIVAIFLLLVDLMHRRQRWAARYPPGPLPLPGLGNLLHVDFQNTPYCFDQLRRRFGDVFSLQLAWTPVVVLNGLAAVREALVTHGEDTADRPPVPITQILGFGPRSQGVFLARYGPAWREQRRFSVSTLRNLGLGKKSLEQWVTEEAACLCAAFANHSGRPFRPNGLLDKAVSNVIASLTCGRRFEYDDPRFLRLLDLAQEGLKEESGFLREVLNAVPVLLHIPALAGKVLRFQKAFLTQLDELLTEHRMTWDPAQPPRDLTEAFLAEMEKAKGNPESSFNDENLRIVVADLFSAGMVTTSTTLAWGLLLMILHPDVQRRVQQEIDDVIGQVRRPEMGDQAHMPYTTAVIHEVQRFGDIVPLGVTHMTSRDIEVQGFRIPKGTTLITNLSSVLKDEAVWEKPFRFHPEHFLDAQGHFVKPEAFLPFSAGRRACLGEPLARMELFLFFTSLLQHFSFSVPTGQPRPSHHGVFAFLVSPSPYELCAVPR
A further data set concerns the target Bcr/Abl fusion protein (Homo sapiens, UniProt P00519). The data set can be described thus: Inhibition of BCR fused full length human recombinant N-terminal His-tagged ABL (2 to 1130 residues) expressed in baculovirus expression system using FL-peptide 2 substrate preincubated for 10 mins followed by substrate addition measured after 60 mins by mobility shift assay.

For `CN1CCN(Cc2ccc(NC(=O)CNc3ccc(-c4ccc(NC(=O)C5CC5)nc4)cc3F)cc2C(F)(F)F)CC1`, the concentration for half-maximal inhibition (IC50) against Cytochrome P450 3A4 is above 30000 nM; in data set [4], 20 nM; in data set [5], 1050 nM; in [8], 280 nM; against Cytochrome P450 2D6 it was above 30000 nM; on Bcr/Abl fusion protein, 10 nM. Also, in data set [1], the solubility thermodynamic at 18 h, 500 µM was found to be 183 µg/mL (≈ 313 µM). For the same molecule, in the data set with Mus musculus, the inhibition entry was “Active”. For the same molecule, the results for the GI50 (in data set [2]; in the data set on K562) were 1 nM and 12 nM, respectively. Also, the bioavailability in data set [3] is 31%. In addition, the fraction unbound in data set [6] was 0.0022. Also, the inhibition was above 99% in data set [7], “Dose-dependent effect” in [9], above 99% in data set [10] and above 99% in [11].

On to `CCN1CCN(Cc2ccc(NC(=O)CNc3ccc(-c4ccc(NC(=O)C5CC5)nc4)cc3)cc2C(F)(F)F)CC1`, for which the IC50 at Cytochrome P450 3A4 was above 30000 nM; in data set [4], 20 nM; in data set [5] it was 1080 nM; in [8] it was 180 nM; against Cytochrome P450 2D6, above 30000 nM; on Bcr/Abl fusion protein it was 89 nM. In data set [1], the solubility thermodynamic at 18 h, 500 µM worked out at 128 µg/mL (≈ 220 µM). Also, the inhibition entry in the data set with Mus musculus is “Active”. The values for the GI50 (in data set [2]; in the data set on K562) were 30 nM and 51 nM, respectively. This molecule yielded a bioavailability in data set [3] of 80%. Also, the fraction unbound in data set [6] is 0.0008. Besides, the inhibition in [7] was above 99%; in data set [9], “Dose-dependent effect”; in [10], above 99%; in data set [11], above 99%.
